Converted amounts (≈) assume the structure as drawn.
Key:
Pseudomonas aeruginosa [1] = assay: Antimicrobial activity against Pseudomonas aeruginosa PAO1 after 18 hrs by agar dilution method; assay type: functional
Method in brief: (§1)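 MICs by agar dilution following CLSI guidelines; plates incubated 18 h at 37°C.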

Pseudomonas aeruginosa [2] = assay: Antimicrobial activity against Pseudomonas aeruginosa GP4KT11 harboring oprD gene after 18 hrs by agar dilution method; conditions: GP4KT11, 18 h
Pseudomonas aeruginosa [3] = assay: Antimicrobial activity against wild-type Pseudomonas aeruginosa GP4 after 18 hrs by agar dilution method; assay type: functional; method in brief: as §1
Pseudomonas aeruginosa [4] = assay: Antimicrobial activity against Pseudomonas aeruginosa GP62KT41 harboring oprD gene after 18 hrs by agar dilution method; assay type: functional
Method in brief: (§2)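 Carbapenem-resistant mutants were isolated on carbapenem-containing AB3 agar after 10^6-fold dilution and broth culture, with or without ciprofloxacin or ofloxacin. Randomly picked colonies were checked for MIC by agar dilution following CLSI guidelines, with 18 h incubation at 37°C. PAO1KTL and PAO1KTS came from meropenem selection without fluoroquinolone.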

Pseudomonas aeruginosa [5] = assay: Antimicrobial activity against Pseudomonas aeruginosa PAO1 KTS harboring mexAB-oprM gene after 18 hrs by agar dilution method; assay type: functional; method in brief: as §2
Pseudomonas aeruginosa [6] = assay: Antimicrobial activity against Pseudomonas aeruginosa PAO1 IPM46 harboring oprD gene after 18 hrs by agar dilution method; assay type: functional
Pseudomonas aeruginosa [7] = assay: Antimicrobial activity against Pseudomonas aeruginosa GP61KT51 harboring oprD,mexAB-oprM gene after 18 hrs by agar dilution method; assay type: functional
Pseudomonas aeruginosa [8] = assay: Antimicrobial activity against Pseudomonas aeruginosa GP37KT31 harboring oprD gene after 18 hrs by agar dilution method; assay type: functional; method in brief: as §2
Pseudomonas aeruginosa [9] = assay: Antimicrobial activity against wild-type Pseudomonas aeruginosa GP37 after 18 hrs by agar dilution method; assay type: functional; method in brief: as §1
Pseudomonas aeruginosa [10] = assay: Antimicrobial activity against wild-type Pseudomonas aeruginosa GP20 after 18 hrs by agar dilution method; assay type: functional; method in brief: as §1
Pseudomonas aeruginosa [11] = assay: Antimicrobial activity against Pseudomonas aeruginosa GP20KT21 harboring oprD gene after 18 hrs by agar dilution method; assay type: functional; method in brief: as §2
Pseudomonas aeruginosa [12] = assay: Antimicrobial activity against Pseudomonas aeruginosa GP4KT111 harboring oprD,mexAB-oprM gene after 18 hrs by agar dilution method; assay type: functional
Pseudomonas aeruginosa [13] = assay: Antimicrobial activity against wild-type Pseudomonas aeruginosa GP62 after 18 hrs by agar dilution method; assay type: functional; method in brief: as §1
Pseudomonas aeruginosa [14] = assay: Antimicrobial activity against wild-type Pseudomonas aeruginosa GP61 after 18 hrs by agar dilution method; assay type: functional; method in brief: as §1
Pseudomonas aeruginosa [15] = assay: Antimicrobial activity against Pseudomonas aeruginosa PAO1 KTL harboring oprD gene after 18 hrs by agar dilution method; assay type: functional; method in brief: as §2
Pseudomonas aeruginosa [16] = assay: Antimicrobial activity against Pseudomonas aeruginosa PAO1 KTL1 harboring oprD, mexAB-oprM gene after 18 hrs by agar dilution method; assay type: functional
Pseudomonas aeruginosa [17] = assay: Antimicrobial activity against Pseudomonas aeruginosa PAO1 SO20 harboring mexAB-oprM gene after 18 hrs by agar dilution method; assay type: functional
Pseudomonas aeruginosa [18] = assay: Antimicrobial activity against Pseudomonas aeruginosa GP4KT111 harboring oprD gene after 18 hrs by agar dilution method; assay type: functional; conditions: GP4KT11

Row | Compound | MIC (Pseudomonas aeruginosa [1]; PAO1, 18 h) | MIC (Pseudomonas aeruginosa [2]) | MIC (Pseudomonas aeruginosa [3]; GP4, 18 h) | MIC (Pseudomonas aeruginosa [4]; GP62KT41, 18 h) | MIC (Pseudomonas aeruginosa [5]) | MIC (Pseudomonas aeruginosa [6]; PAO1 IPM46, 18 h) | MIC (Pseudomonas aeruginosa [7]; GP61KT51, 18 h) | MIC (Pseudomonas aeruginosa [8]; GP37KT31, 18 h) | MIC (Pseudomonas aeruginosa [9]; GP37, 18 h) | MIC (Pseudomonas aeruginosa [10]; GP20, 18 h) | MIC (Pseudomonas aeruginosa [11]; GP20KT21, 18 h) | MIC (Pseudomonas aeruginosa [12]; GP4KT111, 18 h) | MIC (Pseudomonas aeruginosa [13]; GP62, 18 h) | MIC (Pseudomonas aeruginosa [14]; GP61, 18 h) | MIC (Pseudomonas aeruginosa [15]) | MIC (Pseudomonas aeruginosa [16]; PAO1 KTL1, 18 h) | MIC (Pseudomonas aeruginosa [17]; PAO1 SO20, 18 h) | further results
1 | CC(C)(O/N=C(\C(=O)N[C@@H]1C(=O)N2C(C(=O)[O-])=C(C[n+]3ccccc3)CS[C@H]12)c1csc(N)n1)C(=O)O [CEFTAZIDIME] | 1.6 µg/mL (≈ 2.93 µM) | 1.6 µg/mL (≈ 2.93 µM) | 1.6 µg/mL (≈ 2.93 µM) | 1.6 µg/mL (≈ 2.93 µM) | 6.3 µg/mL (≈ 11.5 µM) | 1.6 µg/mL (≈ 2.93 µM) | 12.5 µg/mL (≈ 22.9 µM) | 1.6 µg/mL (≈ 2.93 µM) | 1.6 µg/mL (≈ 2.93 µM) | 1.6 µg/mL (≈ 2.93 µM) | 1.6 µg/mL (≈ 2.93 µM) | 6.3 µg/mL (≈ 11.5 µM) | 1.6 µg/mL (≈ 2.93 µM) | 3.1 µg/mL (≈ 5.67 µM) | 1.6 µg/mL (≈ 2.93 µM) | 6.3 µg/mL (≈ 11.5 µM) | 6.3 µg/mL (≈ 11.5 µM) | 
2 | O=C(O)c1cn(C2CC2)c2cc(N3CCNCC3)c(F)cc2c1=O [CIPROFLOXACIN] | 0.2 µg/mL (≈ 0.604 µM) | 0.2 µg/mL (≈ 0.604 µM) | 0.2 µg/mL (≈ 0.604 µM) | 0.2 µg/mL (≈ 0.604 µM) | 0.8 µg/mL (≈ 2.41 µM) | 0.2 µg/mL (≈ 0.604 µM) | 0.8 µg/mL (≈ 2.41 µM) | 0.2 µg/mL (≈ 0.604 µM) | 0.2 µg/mL (≈ 0.604 µM) | 0.2 µg/mL (≈ 0.604 µM) | 0.2 µg/mL (≈ 0.604 µM) | 0.8 µg/mL (≈ 2.41 µM) | 0.2 µg/mL (≈ 0.604 µM) | 0.2 µg/mL (≈ 0.604 µM) | 0.2 µg/mL (≈ 0.604 µM) | 0.8 µg/mL (≈ 2.41 µM) | 0.8 µg/mL (≈ 2.41 µM) | 
3 | C[C@@H](O)[C@H]1C(=O)N2C(C(=O)O)=C(S[C@@H]3CN[C@H](CNS(N)(=O)=O)C3)[C@H](C)[C@H]12 [DORIPENEM] | 0.2 µg/mL (≈ 0.476 µM) | 1.6 µg/mL (≈ 3.8 µM) | 0.2 µg/mL (≈ 0.476 µM) | 0.8 µg/mL (≈ 1.9 µM) | 0.4 µg/mL (≈ 0.951 µM) | 0.8 µg/mL (≈ 1.9 µM) | 1.6 µg/mL (≈ 3.8 µM) | 1.6 µg/mL (≈ 3.8 µM) | 0.2 µg/mL (≈ 0.476 µM) | 0.2 µg/mL (≈ 0.476 µM) | 1.6 µg/mL (≈ 3.8 µM) | 3.1 µg/mL (≈ 7.37 µM) | 0.1 µg/mL (≈ 0.238 µM) | 0.8 µg/mL (≈ 1.9 µM) | 0.8 µg/mL (≈ 1.9 µM) | 1.6 µg/mL (≈ 3.8 µM) | 0.4 µg/mL (≈ 0.951 µM) | 
4 | C[C@@H](O)[C@H]1C(=O)N2C(C(=O)O)=C(SCCNC=N)C[C@H]12 [IMIPENEM ANHYDROUS] | 0.8 µg/mL (≈ 2.67 µM) | 12.5 µg/mL (≈ 41.8 µM) | 0.8 µg/mL (≈ 2.67 µM) | 12.5 µg/mL (≈ 41.8 µM) | 0.8 µg/mL (≈ 2.67 µM) | 12.5 µg/mL (≈ 41.8 µM) | 6.3 µg/mL (≈ 21 µM) | 12.5 µg/mL (≈ 41.8 µM) | 0.8 µg/mL (≈ 2.67 µM) | 0.8 µg/mL (≈ 2.67 µM) | 12.5 µg/mL (≈ 41.8 µM) | 12.5 µg/mL (≈ 41.8 µM) | 0.8 µg/mL (≈ 2.67 µM) | 6.3 µg/mL (≈ 21 µM) | 12.5 µg/mL (≈ 41.8 µM) | 12.5 µg/mL (≈ 41.8 µM) | 0.8 µg/mL (≈ 2.67 µM) | 
5 | C[C@@H](O)[C@H]1C(=O)N2C(C(=O)O)=C(S[C@@H]3CN[C@H](C(=O)N(C)C)C3)[C@H](C)[C@H]12 [MEROPENEM] | 0.2 µg/mL (≈ 0.522 µM) | 3.1 µg/mL (≈ 8.08 µM) | 0.2 µg/mL (≈ 0.522 µM) | 3.1 µg/mL (≈ 8.08 µM) | 1.6 µg/mL (≈ 4.17 µM) | 1.6 µg/mL (≈ 4.17 µM) | 6.3 µg/mL (≈ 16.4 µM) | 3.1 µg/mL (≈ 8.08 µM) | 0.2 µg/mL (≈ 0.522 µM) | 0.2 µg/mL (≈ 0.522 µM) | 3.1 µg/mL (≈ 8.08 µM) | 12.5 µg/mL (≈ 32.6 µM) | 0.2 µg/mL (≈ 0.522 µM) | 1.6 µg/mL (≈ 4.17 µM) | 1.6 µg/mL (≈ 4.17 µM) | 6.3 µg/mL (≈ 16.4 µM) | 1.6 µg/mL (≈ 4.17 µM) | 
6 | CC1COc2c(N3CCN(C)CC3)c(F)cc3c(=O)c(C(=O)O)cn1c23 (stereo unspecified) [OFLOXACIN] | 0.8 µg/mL (≈ 2.21 µM) | 1.6 µg/mL (≈ 4.43 µM) | 1.6 µg/mL (≈ 4.43 µM) | 1.6 µg/mL (≈ 4.43 µM) | 3.1 µg/mL (≈ 8.58 µM) | 0.8 µg/mL (≈ 2.21 µM) | 6.3 µg/mL (≈ 17.4 µM) | 1.6 µg/mL (≈ 4.43 µM) | 1.6 µg/mL (≈ 4.43 µM) | 1.6 µg/mL (≈ 4.43 µM) | 1.6 µg/mL (≈ 4.43 µM) | 6.3 µg/mL (≈ 17.4 µM) | 1.6 µg/mL (≈ 4.43 µM) | 1.6 µg/mL (≈ 4.43 µM) | 0.8 µg/mL (≈ 2.21 µM) | 3.1 µg/mL (≈ 8.58 µM) | 3.1 µg/mL (≈ 8.58 µM) | 
7 | CCN1CCN(C(=O)N[C@@H](C(=O)N[C@@H]2C(=O)N3[C@@H]2SC(C)(C)[C@@H]3C(=O)O)c2ccccc2)C(=O)C1=O [PIPERACILLIN] | 3.1 µg/mL (≈ 5.99 µM) | 100 µg/mL (≈ 193 µM) | 100 µg/mL (≈ 193 µM) | 100 µg/mL (≈ 193 µM) | 12.5 µg/mL (≈ 24.2 µM) | 3.1 µg/mL (≈ 5.99 µM) | 12.5 µg/mL (≈ 24.2 µM) | 100 µg/mL (≈ 193 µM) | 100 µg/mL (≈ 193 µM) | 100 µg/mL (≈ 193 µM) | 100 µg/mL (≈ 193 µM) | 200 µg/mL (≈ 386 µM) | 100 µg/mL (≈ 193 µM) | 3.1 µg/mL (≈ 5.99 µM) | 3.1 µg/mL (≈ 5.99 µM) | 12.5 µg/mL (≈ 24.2 µM) | 12.5 µg/mL (≈ 24.2 µM) | 
8 | GENTAMICIN |  |  |  |  | 1.6 µg/mL |  |  |  |  |  |  |  |  |  | 1.6 µg/mL |  |  | MIC (Pseudomonas aeruginosa [1]): 1.6 µg/mL; MIC (Pseudomonas aeruginosa [3]): 100 µg/mL; MIC (Pseudomonas aeruginosa [18]): 100 µg/mL; MIC (Pseudomonas aeruginosa [4]): 1.6 µg/mL; MIC (Pseudomonas aeruginosa [6]): 1.6 µg/mL; MIC (Pseudomonas aeruginosa [7]): 1.6 µg/mL; MIC (Pseudomonas aeruginosa [8]): 100 µg/mL; MIC (Pseudomonas aeruginosa [9]): 100 µg/mL; MIC (Pseudomonas aeruginosa [10]): 3.1 µg/mL; MIC (Pseudomonas aeruginosa [11]): 3.1 µg/mL; MIC (Pseudomonas aeruginosa [12]): 100 µg/mL; MIC (Pseudomonas aeruginosa [13]): 1.6 µg/mL; MIC (Pseudomonas aeruginosa [14]): 1.6 µg/mL; MIC (Pseudomonas aeruginosa [16]): 1.6 µg/mL; MIC (Pseudomonas aeruginosa [17]): 1.6 µg/mL

— ChEMBL document CHEMBL1275521, “Fluoroquinolone enhances the mutation frequency for meropenem-selected carbapenem resistance in Pseudomonas aeruginosa, but use of the high-potency drug doripenem inhibits mutant formation” (2008)
